In ChEMBL document CHEMBL4715714, “Design, synthesis and biological evaluation of thiosemicarbazones, hydrazinobenzothiazoles and arylhydrazones as anticancer agents with a potential to overcome multidrug resistance” (Eur J Med Chem, 2016):
Active and inactive are the calls of the source. The rule behind the calls is not given here.

Experiments:
HFF = test: Cytotoxicity against human HFF cells by MTT assay
MES-SA/Dx5 [1] = test: Cytotoxicity against human MES-SA/DX5 cells transfected with mCherry fluorescent protein incubated for 72 hrs in presence of efflux pump inhibitor, Tariquidar by fluorescence assay; format: functional, cell-based
Procedure, shortened: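 The mCherry-expressing cells (lentiviral) were seeded at 5000 or 2500 per well, attached for 24 h, and exposed 72 h to compounds with Tariquidar coadministered. Live-cell signal was fluorescence at 585 nm excitation and 610 nm emission.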

MES-SA/Dx5 [2] = test: Cytotoxicity against human MES-SA/DX5 cells transfected with mCherry fluorescent protein assessed as inhibition of cell proliferation incubated for 72 hrs by fluorescent assay; format: functional, cell-based; details: Homo sapiens, MES-SA/Dx5, 72 h
Procedure, shortened: (§1)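 MES-SA and MES-SA/Dx5 cells were made to stably express mCherry by lentiviral transduction. Cells were seeded at 5000 (96-well) or 2500 (384-well) per well, allowed to attach 24 h, then treated with compound dilutions for 72 h. Viability was read as fluorescence, excitation 585 nm, emission 610 nm.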

MES-SA [3] = test: Cytotoxicity against human MES-SA cells transfected with mCherry fluorescent protein assessed as inhibition of cell proliferation incubated for 72 hrs by fluorescent assay; format: functional, cell-based; details: Homo sapiens, MES-SA, 72 h
Procedure, shortened: as §1

[4] = Selectivity ratio of IC50 for human MES-SA cells transfected with mCherry to IC50 for human MES-SA/DX5 cells transfected with mCherry incubated for 72 hrs by fluorescent assay; format: functional
MES-SA/Dx5 [5] = test: Cytotoxicity against human MES-SA/DX5 cells incubated for 72 hrs in presence of efflux pump inhibitor, Tariquidar by MTT assay; format: functional, cell-based
Procedure, shortened: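 Run as the 72 h MTT viability readout (12 h attachment, MTT 0.83 mg/mL for 1 h, DMSO lysis, A540), with the P-gp inhibitor Tariquidar at 1 µM co-present. IC50 came from sigmoidal fits of 2 to 4 independent experiments.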

MES-SA [6] = test: Cytotoxicity against human MES-SA cells assessed as inhibition of cell proliferation incubated for 72 hrs by MTT assay; format: functional, cell-based
Procedure, shortened: (§2)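 Cells were seeded (10000/well for A2780, 5000/well for MES-SA/Dx5 and KB-3-1/V1) and left to attach 12 h, then exposed to compound for 72 h. Medium was removed, and MTT (0.83 mg/mL) was added for 1 h at 37 °C. Cells were lysed in DMSO and absorbance read at 540 nm. Signal was corrected for unstained lysate background, normalized to untreated cells, and IC50 taken from a sigmoidal dose-response fit.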

[7] = Selectivity ratio of IC50 for human MES-SA cells to IC50 for human MES-SA/DX5 cells incubated for 72 hrs by MTT assay; format: functional
Procedure, shortened: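 The selectivity ratio is the IC50 in P-gp-negative parental cells divided by the IC50 in the P-gp-positive resistant partner.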

MES-SA/Dx5 [8] = test: Cytotoxicity against human MES-SA/DX5 cells assessed as inhibition of cell proliferation incubated for 72 hrs by MTT assay; format: functional, cell-based; details: MES-SA/Dx5, 72 h
Procedure, shortened: as §2

KB-V1 = test: Cytotoxicity against human KB-V1 cells assessed as inhibition of cell proliferation incubated for 72 hrs by MTT assay; format: functional, cell-based; details: KB-V1, 72 h
Procedure, shortened: as §2

A2780 = test: Cytotoxicity against human A2780 cells assessed as inhibition of cell proliferation incubated for 72 hrs by MTT assay; format: functional, cell-based; details: A2780, 72 h
Procedure, shortened: as §2

KB 3-1 = test: Cytotoxicity against human KB-3-1 cells assessed as inhibition of cell proliferation incubated for 72 hrs by MTT assay; format: functional, cell-based; details: KB 3-1, 72 h
Procedure, shortened: as §2

[9] = Cytotoxicity against human A2780adr cells assessed as inhibition of cell proliferation incubated for 72 hrs by MTT assay; format: functional, cell-based; details: A2780 ADR
Procedure, shortened: as §2

| Compound | Activity (MES-SA/Dx5 [1]) | IC50 (MES-SA/Dx5 [2]; read-out: IC50) [µM] | IC50 (MES-SA/Dx5 [2]; read-out: pIC50 (converted)) [µM] | IC50 (MES-SA [3]; read-out: IC50) [µM] | IC50 (MES-SA [3]; read-out: pIC50 (converted)) [µM] | Ratio IC50 [4] | Activity (MES-SA/Dx5 [5]) | IC50 (MES-SA [6]; read-out: IC50) [µM] | Ratio IC50 [7] | IC50 (MES-SA/Dx5 [8]; read-out: IC50) [nM] | IC50 (MES-SA [6]; read-out: pIC50 (converted)) [µM] | IC50 (MES-SA/Dx5 [8]; read-out: pIC50 (converted)) [nM] | IC50 (KB-V1; read-out: IC50) [nM] | IC50 (KB-V1; read-out: pIC50 (converted)) [nM] | IC50 (A2780; read-out: IC50) [nM] | IC50 (A2780; read-out: pIC50 (converted)) [nM] | IC50 (KB 3-1; read-out: IC50) [nM] | IC50 (KB 3-1; read-out: pIC50 (converted)) [nM] | IC50 ([9]; read-out: IC50) [nM] | IC50 ([9]; read-out: pIC50 (converted)) [nM] | also measured |
| --- | --- | --- | --- | --- | --- | --- | --- | --- | --- | --- | --- | --- | --- | --- | --- | --- | --- | --- | --- | --- | --- |
| COc1ccc(NC(=S)NNC2=c3ccccc3=NC2=O)cc1 |  |  |  |  |  |  |  |  |  |  |  |  |  |  |  |  |  |  |  |  | Activity (HFF): Toxic |
| COc1ccc(O)c(/C(C)=N/Nc2nc3ccccc3s2)c1 | Active | 15.4 | 14.1 | 50.7 | 50.1 | 4.71 |  |  |  |  |  |  |  |  |  |  |  |  |  |  |  |
| O=C1Nc2ccccc2/C1=N/NC(=S)Nc1cccc(C(F)(F)F)c1 | inactive | 1.95 |  | 3.34 |  | 2.42 | inactive | 2.06 | 1.44 | 1400 |  |  |  |  |  |  |  |  |  |  |  |
| NC(=S)N/N=C/c1ncccc1N [TRIAPINE] |  | 2.52 |  | 1.3 |  |  | Active |  |  |  |  |  |  |  |  |  |  |  |  |  |  |
| C/C(=N\Nc1nc2ccccc2s1)c1ccccc1N |  | 19 |  | 46.2 |  | 2.41 |  | 45.6 | 1.64 | 28000 | 44.7 | 27500 |  |  |  |  |  |  |  |  |  |
| COc1ccc(NC(=S)N/N=C(\C)c2ccccn2)cc1 | Active | 0.064 | 0.0575 | 0.25 | 0.229 | 4.54 | Active | 0.34 | 22.59 | 14.2 | 0.339 | 14.1 | 1750 | 1050 | 46 | 45.7 | 950 | 692 | 31 | 28.2 |  |
| Cc1ccc(NC(=S)N/N=C/c2ccccn2)cc1 |  | 0.77 | 0.562 | 0.79 | 0.759 |  | Active | 0.396 | 4.55 | 76 | 0.363 | 72.4 | 920 | 891 | 48 | 47.9 | 740 | 724 | 64 | 63.1 | Activity (HFF): Non-Toxic |
| Cc1ccc(NC(=S)N/N=C/c2ccccc2O)cc1 |  | 1.87 |  | 1.44 |  |  |  | 3.97 |  | 5360 |  |  | 3690 | 3470 | 5150 | 5010 | 3360 | 3310 | 6010 | 6030 | Activity (HFF): Toxic |
| Oc1ccccc1/C=N/NC(=S)Nc1ccccc1 | Active | 6.45 | 4.79 | 14 | 11.5 | 2.23 |  |  |  |  |  |  |  |  |  |  |  |  |  |  |  |
| COc1ccc(NC(=S)N/N=C2\C(=O)Nc3ccc(OC(F)(F)F)cc32)cc1 | inactive | 2.52 |  | 8.14 |  | 3.29 | inactive | 6.14 | 2.31 | 2780 | 5.75 | 2570 | 3920 | 3890 | 3390 | 3240 | 6560 | 6170 | 3770 | 3550 |  |
| C/C(=N\Nc1nc2ccccc2s1)c1ccccn1 |  | 0.1 | 0.0832 | 0.25 | 0.24 |  | Active | 0.2 | 17.58 | 14 | 0.219 | 12.3 | 280 | 295 | 94 | 89.1 | 340 | 372 | 31 | 30.2 | Activity (HFF): Non-Toxic |
| CCc1ccc(/C=N/Nc2nc3ccccc3s2)nc1 |  | 3.83 | 3.55 | 4.26 | 4.27 |  |  | 3.24 | 1.68 | 1850 | 3.16 | 1860 | 1140 | 1150 | 810 | 813 | 610 | 933 | 620 | 589 |  |
| Oc1ccccc1/C=N/Nc1nc2ccccc2s1 | inactive | 4.55 | 4.27 | 23.2 | 26.9 | 7.18 | Active | 24.7 | 2.04 | 10400 | 23.4 | 9550 | 11700 | 11700 | 3160 | 3090 | 18100 | 15800 | 6010 | 5890 |  |
| Cc1ccc(O)c(/C=N/Nc2nc3ccccc3s2)c1 | Active | 15.6 | 13.8 | 89.1 | 85.1 | 5.65 |  |  |  |  |  |  |  |  |  |  |  |  |  |  |  |
